From PubChem
Compounds with a hit are over-represented: about 2.9% of the library has one in this group of screens.
Vif inh – HIV Vif inhibition; 340,000 compounds, 0.35% hits; AID 602346; HEK293T cells, Vif self-association by quenched fluorescence, imaging, 24 h; inhibition, % at 7.49 µM; in the data active means inhibition above about 50%, passing the limit was not always enough; inconclusive means no clear call, values can overlap the other calls; inactive means below about 31%
PGC1a acetyl inh – lowers PGC1a acetylation signal in U2OS cells | AID 651687 | inhibition, % at 15.6 µM | AlphaScreen anti-acetyl-lysine; with virally co-expressed GCN5 acetyltransferase | 350,000 compounds, 0.17% hits;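 active means every replicate shows inhibition of at least 40%; inconclusive means mean inhibition at least 40% but some replicate below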;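 further: 0% = neutral control wells and 100% = positive control wells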
rRNA inh HTS – selective bacterial rRNA inhibition in E. coli; 350,000 compounds, 1.6% hits; E. coli WT GFP vs humanized-ribosome RFP mutants, fluorescence, 24 h; hits give low values; DMSO median 0, no signal -100; GFP signal change (wild-type ribosome), % (concentration not given with the values);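 active means significant combined selectivity score with lowered wild-type GFP, culture density cut under 30%, mutant RFP and density less affected; inactive means any of these conditions unmet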
Cneo AK release – causes C. neoformans cell lysis; lysis activity, % at 15 µM; AID 651654; adenylate kinase release luminescence, 4 h; normalised: neutral wells 0, clomiphene wells 100; 360,000 compounds, 0.2% hits;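 active means mean lysis activity across replicates of at least 80%, whatever share of replicates individually reach that level; inactive means mean lysis activity below 80%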
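Assay system: Cryptococcus neoformans yeast cells / Dosing: single-point compound dose / Timing: 4 h at 37 °C static, read 1 h later / Measured by: luminescence of released adenylate kinase using an AK detection reagent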
FGF22 binding – shifts melting point of recombinant human FGF22; 340,000 compounds, 1.5% hits; recombinant FGF22 thermal shift, SYPRO orange fluorescence; percent of sucrose octasulfate shift, DMSO zero; activity (Tm shift, normalised), % at 9.99 µM;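 active means mean Tm shift, scaled 0 neutral to 100 positive control, at about 1.3% or above, every replicate too, limit read from the data; inconclusive means no clear call, values can overlap the other calls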
Target sequence (Q9HCT0 whole entry, looked up): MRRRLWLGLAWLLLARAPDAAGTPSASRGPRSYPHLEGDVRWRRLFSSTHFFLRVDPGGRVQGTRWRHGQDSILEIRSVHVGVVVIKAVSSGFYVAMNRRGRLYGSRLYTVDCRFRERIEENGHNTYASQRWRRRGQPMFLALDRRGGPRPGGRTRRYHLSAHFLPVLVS
PglD inh – PglD (C. jejuni) enzyme inhibition; purified PglD enzyme, DTNB colorimetric CoA detection; 360,000 compounds, 0.098% hits; inhibition, % at 12.5 µM; AID 602405; in the data active means inhibition above about 16%, passing the limit was not always enough; inconclusive means no clear call, values can overlap the other calls
AID977621 – growth inhibition of wild-type GFP E. coli, dose response, H69 mutant RFP, cherry-pick; shares compounds with rRNA inh HTS; E. coli wild-type GFP strain growth, fluorescence, 24 h; activity change, negative = inhibition at 50 µM; 1,900 tested, under 10 active; AID 977621;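 active means Wild-type ribosome reporter drop at least double the humanized mutant ribosome reporter drop, growth loss under a set limit; inconclusive means no clear call, values can overlap the other calls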;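 further: wild-type GFP and H69 mutant RFP strains grown together 50/50 in each well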
AID977628 – growth of wild-type and h24-humanized E. coli strains – h24 mutant RFP vs wild-type GFP, cherry-pick, dose response. 1,900 tested, under 10 active. E. coli WT GFP strain growth, fluorescence, 24 h. shares compounds with rRNA inh HTS. activity change, negative = inhibition at 50 µM. AID 977628;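 active means compound lowering the normal-ribosome reporter at least twice as much as the humanized-ribosome reporter, growth loss under a set limit; inconclusive means no clear call, values can overlap the other calls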;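 further: wild-type GFP and h24 humanized RFP strains co-cultured 1 to 1 per well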
Numbers without * were called inactive.

`CN(CCOc1ccccc1)S(=O)(=O)c1ccccc1C#N` gave Vif inh -3, PGC1a acetyl inh 8, rRNA inh HTS -22*, Cneo AK release -2, FGF22 binding 0, PglD inh -3, AID977621 -14 and AID977628 -19.
Screening COc1cc(CCC(=O)OCC(=O)N(CC(C)C)C2CCS(=O)(=O)C2)cc(OC)c1OC (stereo not given) returned rRNA inh HTS -2 and FGF22 binding 0.
COc1ccccc1CNCC(=O)Nc1cc(S(=O)(=O)N2CCCCC2)ccc1C was read as Vif inh 0, rRNA inh HTS -5, Cneo AK release 2, FGF22 binding 0 and PglD inh 3.
`CCOc1ccc(/C=C(\C#N)C(=O)Nc2cccnc2)cc1` gave Vif inh -2, PGC1a acetyl inh -7 and PglD inh 2.
CC1CCC(C(C)C)C(OCC(O)CN2CCCC(C)C2)C1 (stereo not given) was read as Vif inh -6, PGC1a acetyl inh -29, rRNA inh HTS -22*, FGF22 binding 0, AID977621 -7.1 and AID977628 inconclusive.
Screening CC(=O)Nc1cccc(Nc2nc(-c3ccccc3)nc3ccccc23)c1 returned Vif inh -20, rRNA inh HTS -22*, FGF22 binding 1 and AID977628 inconclusive.
Screening CCNC(=S)N1CCN(c2ccccc2OCC)CC1 returned Vif inh 2.
For O=C(CN(Cc1ccccc1)S(=O)(=O)c1ccccc1)N/N=C/c1ccc([N+](=O)[O-])cc1 the results were Vif inh -5, PGC1a acetyl inh -14, Cneo AK release -2 and PglD inh -3.
`COc1ccc(OC)c(NC(=O)COc2ccc(S(=O)(=O)NC(C)C)cc2)c1` gave Vif inh -4, PGC1a acetyl inh -2, rRNA inh HTS -23*, Cneo AK release 1, PglD inh -2, AID977621 -11 and AID977628 -12.
`C[C@H]1CN([C@@H](C)CO)C(=O)c2cccc(NC(=O)c3ccncc3)c2O[C@@H]1CN(C)C(=O)Nc1ccc(F)cc1` gave PGC1a acetyl inh 2, rRNA inh HTS 4, Cneo AK release -1, FGF22 binding 0 and PglD inh 12.
Screening COc1cccc(-c2ccc3n(c2=O)C[C@@H]2[C@@H](CO)[C@H](C(=O)NC4CCCC4)[C@H]3N2C)c1 returned PGC1a acetyl inh 4, rRNA inh HTS 0, Cneo AK release -1, FGF22 binding 0 and PglD inh 3.
`O=C(Nc1ccc2c(c1)[C@H]1C[C@H](CC(=O)N3CCCCC3)O[C@H](CO)[C@H]1O2)NC1CCCCC1` gave rRNA inh HTS -4.
Screening O=C(c1ccccc1)C1CN(Cc2ccccc2)CCC1(O)c1ccccc1 (stereo not given) returned Vif inh 0, rRNA inh HTS -18*, Cneo AK release 0, FGF22 binding 0, PglD inh -4 and AID977621 -0.75.
For CC(C)NC(=O)N(C)C[C@@H]1Oc2cc(C#Cc3ccccn3)ccc2S(=O)(=O)N([C@@H](C)CO)C[C@@H]1C the results were PGC1a acetyl inh -5, rRNA inh HTS -2, Cneo AK release 1, FGF22 binding -1 and PglD inh -3.
For CCNC(=O)C[C@@H]1CC[C@@H]2[C@H](COC[C@@H](O)CN2C(=O)C2CCCC2)O1 the results were PGC1a acetyl inh 1, rRNA inh HTS 3, Cneo AK release 9, FGF22 binding 0 and PglD inh -2.
CCOC(=O)c1ccccc1OCc1cc(/C=N/NC(=O)c2cccnc2)ccc1OC was read as Vif inh 0, PGC1a acetyl inh -7, rRNA inh HTS -16, Cneo AK release -1, FGF22 binding 0 and PglD inh -2.
Cc1csc(SCc2nc3scc(-c4ccccc4)c3c(=O)[nH]2)n1 was read as Vif inh -4, PGC1a acetyl inh -2, rRNA inh HTS -24*, Cneo AK release 2, FGF22 binding 0, PglD inh 6, AID977621 0.6 and AID977628 -8.5.
CCSc1nnc(-c2ccccc2NC(=O)CC)c(=O)[nH]1 was read as Vif inh 6, PGC1a acetyl inh 9, Cneo AK release 0 and PglD inh 3.
`COc1ccccc1CNC(=O)C[C@H]1C[C@H]2c3cc(NC(=O)Cc4ccncc4)ccc3O[C@H]2[C@H](CO)O1` gave PGC1a acetyl inh -5, rRNA inh HTS -5, Cneo AK release 0, FGF22 binding 0 and PglD inh -1.
CC(C)CN(C(=O)c1cc([N+](=O)[O-])cc([N+](=O)[O-])c1)C1CCS(=O)(=O)C1 (stereo not given) was read as Vif inh -2, PGC1a acetyl inh 7, rRNA inh HTS -16*, Cneo AK release 1, FGF22 binding 0, PglD inh 4, AID977621 -18 and AID977628 -6.4.
`Cn1c(=O)c2nc(Cl)c(-c3ccccc3)nc2n(C)c1=O` gave Vif inh 5, rRNA inh HTS 9 and FGF22 binding 0.
CCN(CC)S(=O)(=O)c1cc(NC(=O)C(C)N2CCN(Cc3ccc4c(c3)OCO4)CC2)ccc1C (stereo not given) was read as Vif inh -5, PGC1a acetyl inh 4, rRNA inh HTS -21*, Cneo AK release 3, FGF22 binding 0, PglD inh 0 and AID977621 inconclusive.
NC(=O)c1ccsc1NC(=O)COC(=O)Cc1ccc(F)cc1 was read as Vif inh 13, PGC1a acetyl inh 0, rRNA inh HTS -20*, Cneo AK release 0, PglD inh -2, AID977621 inconclusive and AID977628 -1.7.
`O=S(=O)(Nc1cccc(-c2ccc(N3CCCCCC3)nn2)c1)c1ccc(F)cc1` gave Vif inh 9, PGC1a acetyl inh -7, rRNA inh HTS -21*, Cneo AK release -6, FGF22 binding 0, PglD inh -3 and AID977628 inconclusive.
